ChEMBL document CHEMBL1123626, “Novel irreversible ligands specific for "peripheral" type benzodiazepine receptors: (+/-)-, (+)-, and (-)-1-(2-chlorophenyl)-N-(1-methylpropyl)-N- (2-isothiocyanatoethyl)-3-isoquinolinecarboxamide and 1-(2-isothiocyanatoethyl)-7-chloro-1,3-dihydro-5-(4-chlorophenyl )-2H-1,4-benzodiazepin-2-one” (J Med Chem, 1987)

Tests used:
[1] = Inhibition of [3H]-PK 11195 binding to Peripheral Benzodiazepine Receptor of rat kidney tissue (50 mg protein)
[2] = Inhibition of [3H]-Ro- 5-4864 binding to Peripheral Benzodiazepine Receptor of rat brain (255 mg protein)
[3] = Inhibition of [3H]-Ro- 5-4864 binding to Peripheral Benzodiazepine Receptor of rat kidney (62 mg protein)
[4] = Inhibition of [3H]-PK 11195 binding to Peripheral Benzodiazepine Receptor of rat brain tissue (263 mg protein)
[5] = Inhibition of [3H]-PK 11195 binding to Peripheral Benzodiazepine Receptor of rat kidney tissue (22 mg protein)
Method in brief: (§1)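 Kidneys from male Sprague-Dawley rats (150-200 g), decapitated, were decapsulated, minced, and homogenized in ice-cold 50 mM potassium phosphate (pH 7.0). The homogenate was spun at 23000 g for 20 min at 4 °C and the pellet resuspended. Tritiated radioligand was used at 1 nM against six inhibitor concentrations in triplicate. IC50 and pseudo Hill coefficient are given as means of two experiments.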

[6] = Inhibition of [3H]-Ro- 5-4864 binding to Peripheral Benzodiazepine Receptor of rat kidney (22 mg protein)
Method in brief: as §1

[7] = Inhibition of [3H]-PK 11195 binding to Peripheral Benzodiazepine Receptor of rat brain tissue (110 mg protein)
Method in brief: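 Brain membrane binding used 1 nM tritiated radioligand, with six inhibitor concentrations each run in triplicate. Protein per assay was as specified. IC50 in nmol/L and pseudo Hill coefficient are reported as means of two independent experiments.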

[8] = Inhibition of [3H]-Ro- 5-4864 binding to Peripheral Benzodiazepine Receptor of rat kidney (110 mg protein)
Method in brief: as §1

[9] = Inhibition of [3H]-PK 11195 binding to Peripheral Benzodiazepine Receptor of rat kidney tissue (110 mg protein)
Method in brief: as §1

IC50 [5] [nM l-1] | IC50 [6] [nM l-1] | IC50 [7] [nM l-1] | IC50 [8] [nM l-1] | IC50 [9] [nM l-1] | Compound | IC50 [1] [nM l-1] | IC50 [2] [nM l-1] | IC50 [3] [nM l-1] | IC50 [4] [nM l-1]
 |  |  |  |  | CCC(C)N(CCN=C=S)C(=O)c1cc2ccccc2c(-c2ccccc2Cl)n1 (racemic) | 2.9 | 3 | 2 | 15
3.9 | 2.9 | 10 | 6.3 |  | CCC(C)N(CCN=C=S)C(=O)c1cc2ccccc2c(-c2ccccc2Cl)n1 (single isomer, unassigned; (-)) |  |  |  | 
1.6 | 1.2 |  | 2.9 | 3.5 | CCC(C)N(CCN=C=S)C(=O)c1cc2ccccc2c(-c2ccccc2Cl)n1 (stereo in doubt; 11b) |  |  |  | 
 |  |  |  |  | O=C1CN=C(c2ccc(Cl)cc2)c2cc(Cl)ccc2N1CCN=C=S | 1.2 | 2.1 | 1.2 | 2.1
